According to PMC3958936 (Bioorganic & medicinal chemistry, 2013):

Tests used:
DNA polymerases α and β = conditions: read-out: IC50, DNA polymerases α and β; direct in vitro inhibition; cited from earlier work
[1] = tested on: HeLa, RKO, HaCaT, Jurkat T, BAEC; experiment: Cell proliferation assays, first generation, statements pooled over cell lines; assay type: cell-based; conditions: for anti-proliferative IC50 values, in words: first generation protocol, cell lines tested
cancer cell lines = conditions: cell culture, variety of cancer cell lines; cited from earlier work
[2] = tested on: xenograft mouse models, melanoma models; conditions: several xenograft mouse models; cited from earlier work
IL-2 reporter gene = conditions: Jurkat T cells; data previously reported; ref Romo et al.[29]; cited from earlier work
SK-MEL2 = experiment: Proliferation assay on SK-MEL2 cultured with reduced serum, 5% FBS; assay type: cell-based; conditions: 5% FBS versus 10% FBS
[3] = tested on: immortalized mouse embryonic fibroblasts (MEFs); assay type: cell-based; conditions: for IC50: Mus musculus, Fibroblast, read-out: estimated IC50, MEFs; for fold loss in activity in MEFs compared with cancer cell lines: estimated
Jurkat T cells = experiment: MTT cell proliferation assay, second-generation analogs, Jurkat T; assay type: cell-based, human; conditions: versus DMDAPatA (2)
Method in brief: (§1)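 HeLa and SK-MEL2 cells were grown in DMEM, Jurkat T cells in RPMI 1640, each with 10% FBS and pen-strep at 37 °C, 5% CO2. Adherent lines were seeded at 2000 cells/well and allowed to recover overnight; Jurkat were seeded at 5000 cells/well with no recovery. Compound was given in 0.1% DMSO final for 72 h, then MTT read-out.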

SK-MEL2 melanoma cells = experiment: MTT cell proliferation assay, second-generation analogs, SK-MEL2; assay type: cell-based; conditions: versus DMDAPatA (2)
Method in brief: as §1

[4] = tested on: HeLa, Jurkat T cells, and SK-MEL2; experiment: MTT cell proliferation assays, statements pooled over all three cell lines; assay type: cell-based; conditions: for cell proliferation inhibition activity, in words: all cell lines tested
HeLa = experiment: MTT cell proliferation assay, second-generation analogs, HeLa; assay type: cell-based, human; conditions: versus DMDAPatA (2)
Method in brief: as §1

[5] = tested on: cap-dependent (eIF4AI/II-dependent) translation; experiment: In vitro translation assay in rabbit reticulocyte lysate, cap-dependent cistron; assay type: biochemical; conditions: for fold loss of activity in in vitro translation assay: versus DMDAPatA (2)
Method in brief: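 Bicistronic reporter mRNA (cap-dependent firefly cistron; HCV IRES-driven Renilla cistron) was SP6-transcribed from linearized plasmid and purified. 200 ng RNA was translated in 20 μl rabbit reticulocyte lysate reactions with 70 mM KCl, 2 mM DTT and RNasin. Compound in DMSO was added at 5% (v/v) final. Reactions ran 1.5 h at 30 °C, then dual-luciferase read-out. Duplicates; 4 independent assays; IC50 by curve fitting, averaged.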

SMILES: CC(/C=C/C(C)=C/[C@@H]1Cc2nc(cs2)CCCCC(=O)O[C@@H](C)C/C(C)=C/C=C\C(=O)O1)=C\CN(C)C [Compound 2, C5-des-methyl, C3-des-amino pateamine A]
- IC50 (DNA polymerases α and β): 3000 to 19000 nM
- fold lower activity than PatA in cell proliferation assays ([1]; DMDAPatA versus PatA): roughly 10 fold
- anti-proliferative IC50 values, in words [1]: single-digit nanomolar
- anti-proliferative IC50 values in cancer cell lines, in words (cancer cell lines): approximately single-digit nanomolar
- anticancer activity in xenograft mouse models [2]: potent anticancer activity in several xenograft mouse models with especially significant regressions in melanoma models
- IC50 (nM) IL-2 reporter gene assay (IL-2 reporter gene): sub-nanomolar
- fold reduced anti-proliferative activity under 5% FBS (SK-MEL2): roughly 2 fold
- IC50 [3]: > 50 nM
- fold loss in activity in MEFs compared with cancer cell lines [3]: roughly 5 fold

SMILES: C/C(Br)=C\[C@@H]1Cc2nc(cs2)CCCCC(=O)O[C@@H](C)C/C(C)=C/C=C\C(=O)O1 [Compound 5]
- fold loss of activity in Jurkat T cells (Jurkat T cells): ≥ 700 fold
- fold loss of activity in SK-MEL2 cells (SK-MEL2 melanoma cells): ≥ 700 fold

SMILES: C/C(Br)=C\[C@@H]1Cc2nc(cs2)CCCCC(=O)O[C@@H](C)C/C(C)=C/C=C/C(=O)O1 [Compound 6]
- cell proliferation inhibition activity, in words [4]: inactive

SMILES: CC(/C=C/C(C)=C/[C@@H]1Cc2nc(cs2)CCCCC(=O)O[C@@H](C)C/C(C)=C/C=C\C(=O)O1)=C\CN1CCOCC1 [Compound 9b]
- fold loss of activity in Jurkat T cells (Jurkat T cells): at least 700 fold
- fold loss of activity in SK-MEL2 cells (SK-MEL2 melanoma cells): approximately 25 fold
- fold increase of activity under 5% FBS (SK-MEL2): roughly 2 fold
- IC50 [3]: > 2000 nM
- fold loss in activity in MEFs compared with cancer cell lines [3]: roughly 5 fold
- fold loss of activity in HeLa cells (HeLa): greater than 400 fold
- fold loss of activity in in vitro translation assay [5]: roughly 3 fold

SMILES: CC(/C=C/C(C)=C/[C@@H]1Cc2nc(cs2)CCCCC(=O)O[C@@H](C)C/C(C)=C/C=C\C(=O)O1)=C\CN1CCCC1 [Compound 9c]
- fold loss of activity in all cell lines ([4]; versus DMDAPatA (2), HeLa, SK-MEL2, Jurkat T): ~2 fold
- IC50 [3]: > 100 nM
- fold loss of activity in in vitro translation assay [5]: 2 fold

SMILES: CC(/C=C/C=C/CO)=C\[C@@H]1Cc2nc(cs2)CCCCC(=O)O[C@@H](C)C/C(C)=C/C=C\C(=O)O1 [Compound 9e]
- IC50 (nM) cap-dependent translation inhibition ([5]; rabbit reticulocyte lysate, 30 °C, 1.5 h, ± 1 standard deviation, N.E. = no effect up to concentration (nM) in parentheses): a degree of activity at high concentration

SMILES: CC(/C=C/C(C)=C/[C@@H]1Cc2nc(cs2)CCCCC(=O)O[C@@H](C)C/C(C)=C/C#CC(=O)O1)=C\CN(C)C [Compound 10a]
- cell proliferation inhibition activity, in words [4]: no effect was observed

SMILES: COCCC/C=C/C(C)=C/[C@@H]1Cc2nc(cs2)CCCCC(=O)O[C@@H](C)C/C(C)=C/C#CC(=O)O1 [Compound 10f]
- cell proliferation inhibition activity, in words [4]: did not demonstrate any significant cell proliferation inhibition activity

SMILES: CC(/C=C/CCCO)=C\[C@@H]1Cc2nc(cs2)CCCCC(=O)O[C@@H](C)C/C(C)=C/C#CC(=O)O1 [Compound 10g]
- cell proliferation inhibition activity, in words [4]: did not demonstrate any significant cell proliferation inhibition activity

SMILES: CC(/C=C/C(C)=C/[C@@H]1Cc2nc(cs2)[C@@H](C)C[C@@H](N)CC(=O)O[C@@H](C)C/C(C)=C/C=C\C(=O)O1)=C\CN(C)C [PatA (1), pateamine A, reference compound]
- anti-proliferative IC50 values, in words [1]: sub-nanomolar
- anti-proliferative IC50 values in cancer cell lines, in words (cancer cell lines): sub-nanomolar range
